Here are results for 1 compound from ChEMBL document CHEMBL4270576, “Discovery of a benzenesulfonamide-based dual inhibitor of microsomal prostaglandin E2 synthase-1 and 5-lipoxygenase that favorably modulates lipid mediator biosynthesis in inflammation” (Eur J Med Chem, 2018).

For data set [1], the species on record is Homo sapiens. Briefly: Modulation of LO-mediated 5,15-DiHETE level in human M2 macrophages derived from IL4-polarized human monocyte derived macrophages at 3 uM preincubated for 15 mins followed by Escherichia coli (O6:K2:H1) challenge for 90 mins by LC-MS/MS analysis. Put shortly:
(§1)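 Monocytes differentiated 6 days with M-CSF (20 ng/ml), then polarized 48 h with IL-4 20 ng/ml (M2). Cells (2 × 10^6) in PBS/1 mM CaCl2 pre-incubated 15 min at 37 °C with 3 µM compound or 0.1% DMSO, then challenged with E. coli O6:K2:H1 (1:50) for 90 min. Lipid mediators extracted by SPE with deuterated internal standards and quantified by UPLC-MS/MS as % of vehicle.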

The target in data set [2] is T1, Polyunsaturated fatty acid lipoxygenase ALOX12 (Homo sapiens) (UniProt P18054).
T1 sequence (whole entry): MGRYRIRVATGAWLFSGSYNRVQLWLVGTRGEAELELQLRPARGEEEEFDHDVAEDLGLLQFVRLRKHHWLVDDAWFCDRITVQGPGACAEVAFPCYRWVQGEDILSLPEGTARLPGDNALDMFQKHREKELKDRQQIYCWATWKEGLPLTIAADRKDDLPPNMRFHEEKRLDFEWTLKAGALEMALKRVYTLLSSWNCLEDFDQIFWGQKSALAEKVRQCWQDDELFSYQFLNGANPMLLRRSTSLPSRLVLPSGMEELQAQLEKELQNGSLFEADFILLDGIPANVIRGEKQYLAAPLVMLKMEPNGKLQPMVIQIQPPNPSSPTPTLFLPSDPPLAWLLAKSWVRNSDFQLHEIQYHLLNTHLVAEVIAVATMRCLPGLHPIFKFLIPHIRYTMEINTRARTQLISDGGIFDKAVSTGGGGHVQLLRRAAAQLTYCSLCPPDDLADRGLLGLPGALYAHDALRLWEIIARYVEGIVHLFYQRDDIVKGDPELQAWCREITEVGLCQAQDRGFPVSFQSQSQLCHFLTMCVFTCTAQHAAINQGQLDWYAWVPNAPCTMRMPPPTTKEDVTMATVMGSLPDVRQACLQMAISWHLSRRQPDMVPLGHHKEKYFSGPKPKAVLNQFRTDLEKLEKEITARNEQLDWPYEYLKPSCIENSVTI
Briefly: Modulation of 12-LO-mediated 12-HEPE level in human M2 macrophages derived from IL4-polarized human monocyte derived macrophages at 3 uM preincubated for 15 mins followed by Escherichia coli (O6:K2:H1) challenge for 90 mins by LC-MS/MS analysis. Summed up:
as §1

The target in data set [3] is T2, Polyunsaturated fatty acid lipoxygenase ALOX15 (Homo sapiens) (UniProt P16050).
T2 sequence (whole entry): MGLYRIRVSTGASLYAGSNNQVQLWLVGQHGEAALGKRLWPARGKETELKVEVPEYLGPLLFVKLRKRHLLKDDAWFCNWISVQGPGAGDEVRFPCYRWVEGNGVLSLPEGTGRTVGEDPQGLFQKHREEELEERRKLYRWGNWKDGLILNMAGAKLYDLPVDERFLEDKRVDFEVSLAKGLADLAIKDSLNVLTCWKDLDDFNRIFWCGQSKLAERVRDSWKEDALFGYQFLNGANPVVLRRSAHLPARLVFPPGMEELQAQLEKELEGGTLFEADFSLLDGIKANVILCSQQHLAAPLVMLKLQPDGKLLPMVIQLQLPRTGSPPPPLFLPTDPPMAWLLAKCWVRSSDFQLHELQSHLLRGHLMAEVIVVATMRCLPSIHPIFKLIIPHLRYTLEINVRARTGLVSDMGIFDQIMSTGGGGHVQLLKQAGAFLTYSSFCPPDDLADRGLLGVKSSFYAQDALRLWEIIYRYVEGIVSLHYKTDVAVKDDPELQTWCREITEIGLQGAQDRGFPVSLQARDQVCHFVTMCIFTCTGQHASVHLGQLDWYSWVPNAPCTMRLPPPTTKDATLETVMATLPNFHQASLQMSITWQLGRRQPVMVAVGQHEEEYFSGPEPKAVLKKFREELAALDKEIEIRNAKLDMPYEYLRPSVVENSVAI
Briefly: Modulation of 15-LO-mediated 15-HEPE level in human M2 macrophages derived from IL4-polarized human monocyte derived macrophages at 3 uM preincubated for 15 mins followed by Escherichia coli (O6:K2:H1) challenge for 90 mins by LC-MS/MS analysis. Put shortly: as §1

A further data set concerns the target T3, Leukotriene C4 synthase (Homo sapiens, UniProt Q16873).
T3 sequence (Q16873 whole entry): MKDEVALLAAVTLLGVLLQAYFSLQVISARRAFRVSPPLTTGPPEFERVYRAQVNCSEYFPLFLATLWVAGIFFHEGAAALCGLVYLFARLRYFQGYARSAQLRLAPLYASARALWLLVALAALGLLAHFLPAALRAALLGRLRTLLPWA
Briefly: Inhibition of LTC4 synthase (unknown origin).

The target in a further data set is Cyclooxygenase (Homo sapiens, UniProt P35354+P23219). Briefly: Modulation of COX1/2-mediated 11-HEPE level in human M2 macrophages derived from IL4-polarized human monocyte derived macrophages at 3 uM preincubated for 15 mins followed by Escherichia coli (O6:K2:H1) challenge for 90 mins by LC-MS/MS analysis. Type of data set: ADME. The following applies: 1.5 h. Summed up: as §1

Data set [4] is filed under the species Homo sapiens. Briefly: Modulation of LO-mediated PD1 level in human M2 macrophages derived from IL4-polarized human monocyte derived macrophages at 3 uM preincubated for 15 mins followed by Escherichia coli (O6:K2:H1) challenge for 90 mins by LC-MS/MS analysis. Put shortly: as §1
For data set [5], the target named is T2, Polyunsaturated fatty acid lipoxygenase ALOX15 (Homo sapiens). Briefly: Modulation of 15-LO-mediated 17-HDHA level in human M2 macrophages derived from IL4-polarized human monocyte derived macrophages at 3 uM preincubated for 15 mins followed by Escherichia coli (O6:K2:H1) challenge for 90 mins by LC-MS/MS analysis. Put shortly:
as §1

Data set [6] has the same target. Briefly: Modulation of 15-LO-mediated 7-HDHA level in human M2 macrophages derived from IL4-polarized human monocyte derived macrophages at 3 uM preincubated for 15 mins followed by Escherichia coli (O6:K2:H1) challenge for 90 mins by LC-MS/MS analysis. Summed up:
as §1

The test system of the next data set is Macrophage cell line. Briefly: Modulation of 18-HEPE level in human M2 macrophages derived from IL4-polarized human monocyte derived macrophages at 3 uM preincubated for 15 mins followed by Escherichia coli (O6:K2:H1) challenge for 90 mins by LC-MS/MS analysis. Format: functional. Summed up:
as §1

The structures appear in SMILES notation.

Consider `O=C(O)c1ccc(N(Cc2cccc(OCc3ccccc3)c2)S(=O)(=O)c2ccc(-c3ccccc3)cc2)cc1`, for which the Activity was 122% in the data set filed under Homo sapiens [1]; 140% in data set [2]; 125% in [3]; 107% at Cyclooxygenase; 110% in the data set listed under Homo sapiens [4]; 124% in data set [5]. In addition, the figures for the Activity (in data set [6]; with Macrophage cell line) were 107% and 86%, respectively. Besides, the IC50 at Leukotriene C4 synthase was 1.8 µM.
